For data set [1], the system named is Leishmania donovani. Briefly: Antileishmanial activity against antimony-sensitive Leishmania donovani 200016 promastigotes in bone marrow-derived macrophages assessed as parasite suppression at 100 ug/ml. The data set is classed as functional. Put shortly: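 Fixed 72 h post-treatment and Giemsa-stained (10% v/v). Percent of 200 random cells infected was scored, and mean % suppression ± SE was taken against the control mean. Mann–Whitney U test vs control, p < 0.05 significant.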

The nature of data set [2]: Toxicity against bone marrow-derived macrophages. The data set is classed as cell-based. Particulars: human, macrophage.
Data set [3] relates to Leishmania donovani. Briefly: Antileishmanial activity against antimony-sensitive Leishmania donovani 200016 promastigotes in bone marrow-derived macrophages at 37 ug/ml. The data set is classed as functional.
Data set [4] relates to Macrophage. The experiment in a line: Decrease in cellular glutathione levels in macrophages. It counts as functional, cell-based. Particulars: Homo sapiens.
Data set [5] relates to Leishmania donovani. Briefly: Antileishmanial activity against antimony-sensitive Leishmania donovani 200016 promastigotes in bone marrow-derived macrophages. It counts as functional. Particulars: read-out: LD50 (the source's name). Put shortly:
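After 72 h, cells fixed and stained with 10% v/v aqueous Giemsa; mean percentage of infected cells scored from 200 random cells. Mean percentage suppression ± SE computed against control mean; significance tested by Mann–Whitney U test, p < 0.05.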

The text below walks through data of ChEMBL document CHEMBL1146298, “Identification of the benzodiazepines as a new class of antileishmanial agent” (Bioorg Med Chem Lett, 2007).

Each structure is given as a SMILES string. Calls of active or inactive are those of the source. The calls are words filed in the database; no cut-off is given here.

In the case of `O=C1Nc2ccccc2C(=O)N2Cc3ccccc3C[C@@H]12`, the Activity in data set [1] is 25%. `O=C1c2ccccc2NC[C@H]2CCCN12`: in data set [1], the Activity was determined as 61.7%. With `c1ccc2c(c1)CN1CCC[C@@H]1CN2`, the Activity in data set [1] was 67.8%. As to `CN1C(=O)CN(CC2CCCCC2)C(=O)c2ccccc21`, in data set [2], the Activity entry was “Toxic”. Further, the outcome in data set [3] was inactive. For the same compound, in data set [4], the result was Active. Consider `CC(C)C[C@@H]1NC(=O)c2ccccc2NC1=O`, for which the outcome in data set [1] was inactive. Take `CCCCCCN1CC(=O)N(C)c2ccccc2C1=O`: the Activity result in data set [2] is on record as “Toxic”. Also, in data set [1], the result was inactive.

For `CN1C(=O)CN(c2ccccc2)C(=O)c2ccccc21`, the result in data set [1] was inactive.

`C[C@@H]1NC(=O)c2ccccc2NC1=O`: in data set [1], the Activity is listed as 28%. On to `O=C1Nc2ccccc2C(=O)N2CSC[C@@H]12`, for which the Activity entry in data set [2] was “Toxic”; in data set [1] it was 33%. For `CCCN1CC(=O)N(C)c2ccccc2C1=O`, the Activity in data set [1] is 72%. Consider `CN1C(=O)CN(C2CCCCC2)C(=O)c2ccccc21`, for which, in data set [1], the Activity was 26.4%. On the same count and under the same terms, the result for `CN1CC(=O)N(C)c2ccccc2C1=O` reads “inactive”. Consider `O=C1Nc2ccccc2C(=O)N2CCC[C@H]12`, for which the Activity in data set [1] amounted to 85.4%. Same read-out and setting: for `O=C1N[C@@H](Cc2ccccc2)C(=O)Nc2ccccc21` the value was 53.5%; for `O=C1N[C@H](Cc2ccccc2)C(=O)Nc2ccccc21`, 23%.

Regarding `COc1cccc(CN2CC(=O)N(C)c3ccccc3C2=O)c1`, in data set [1], the Activity was determined as 54.6%.

Take `CN1C(=O)CN(CC2CC2)C(=O)c2ccccc21`: the outcome in data set [1] was inactive. Same read-out and setting: for `c1ccc2c(c1)CN1CCC[C@H]1CN2` the value was 23%. As for `CN1C(=O)CN(CC2CCCCC2)C(=O)c2cc(Cl)ccc21`, in data set [5], the LC50 turned out to be 115 µM. Also, the results for the Activity in data set [3] and in data set [1] were 73% and 85%, respectively. For the same compound, the outcome in data set [4] was Active.

Turning to `CN1C(=O)CN(Cc2ccccc2)C(=O)c2ccccc21`, the Activity in data set [1] worked out at 51%.

On to `O=C1CNC(=O)c2ccccc2N1`, for which the Activity in data set [1] turned out to be 19%.

Turning to `O=C1c2ccccc2NC[C@@H]2CCCN12`, in data set [1], the Activity was determined as 70.6%. With `O=C1N[C@@H](Cc2ccc(O)cc2)C(=O)Nc2ccccc21`, the Activity in data set [1] is given as 64.4%.

Consider `CN1C(=O)CN(CCc2ccccc2)C(=O)c2ccccc21`, for which the Activity in data set [1] is recorded as 19.6%.

As for `O=C1Nc2ccccc2C(=O)N2CCC[C@@H]12`, the Activity in data set [1] stood at 70.3%.
